Screens from PubChem BioAssay.
Rows were chosen to be rich in hits. Some 1.5% of all compounds tested hit in one or more screens of this group.
TRAIL sens C8: caspase-8 TRAIL sensitization; NB7+C8 cells + TRAIL, ATPlite viability luminescence; inhibition (viability loss, TRAIL sensitization), % at 10 µM; 360,000 compounds, 1% hits;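 active means compounds causing at least 50% loss of cell viability in the single-dose screen, relative to plate controls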
FLuc stim CS: affects firefly luciferase, flagging false hits in luciferase stimulation screens; P08659; ATPlite luciferase biochemical, luminescence, 10 min; 0 = ATP-free wells, 1 = DMSO control; activation factor at 10 µM; 200,000 tested, under 10 active;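 active means luciferase activation factor, scaled between plate controls, of at least 2 with compound at 10 µM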
Target sequence (P08659 whole entry, looked up): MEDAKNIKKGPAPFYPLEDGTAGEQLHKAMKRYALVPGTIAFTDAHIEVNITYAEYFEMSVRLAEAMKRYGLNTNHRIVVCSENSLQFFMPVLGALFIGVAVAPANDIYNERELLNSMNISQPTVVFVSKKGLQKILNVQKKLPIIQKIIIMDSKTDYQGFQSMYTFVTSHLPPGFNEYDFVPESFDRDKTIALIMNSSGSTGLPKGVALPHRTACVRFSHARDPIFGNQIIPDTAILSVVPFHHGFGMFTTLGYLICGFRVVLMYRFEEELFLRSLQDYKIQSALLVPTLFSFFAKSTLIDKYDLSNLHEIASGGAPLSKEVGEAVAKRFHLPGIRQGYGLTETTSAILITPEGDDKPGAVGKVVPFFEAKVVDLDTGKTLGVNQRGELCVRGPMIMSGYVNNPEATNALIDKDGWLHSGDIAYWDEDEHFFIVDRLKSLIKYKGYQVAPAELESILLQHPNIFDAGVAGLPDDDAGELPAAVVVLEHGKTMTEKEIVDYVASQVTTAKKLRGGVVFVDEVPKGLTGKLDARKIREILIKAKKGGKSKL
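Assay system: Luciferase/luciferin reagent mix; Medium: PBS as buffer for the ATP substrate; Dosing: test compounds dosed from 2 mM stocks in 100% DMSO; Times: 10 min, room temperature; Signal: luminescence from luciferase reaction; Read-out: luciferase activation; Controls: No-ATP low control, compound-free enzyme-plus-ATP high control.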
FLuc inhib CS: inhibits firefly luciferase, flagging false hits in luciferase inhibition screens. P08659. ATPLite firefly luciferase biochemical luminescence, 10 min. inhibition, % at 10 µM. 200,000 compounds, 1.5% hits. AID 1006;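 active means inhibition above about 50% when tested at 10 µM, limit read from the data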
PPC-1+TRAIL kill: compounds killing PPC-1 cancer cells with TRAIL present (potentiator screen, no TRAIL-free arm); PPC-1 cells + TRAIL, ATPLite viability luminescence; cell killing (% activity), % at 4 µM or 5 µM; 220,000 compounds, 0.41% hits; AID 1443;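 active means cell killing above 50% in the first pass at 4 µM, then a duplicate retest at 5 µM averaging 50% or more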
PPC1 cytotox: PPC-1 cell cytotoxicity; shares compounds with PPC-1+TRAIL kill; PPC-1 viability, ATPlite luminescence, overnight; cytotoxicity, % at 5 µM; 1,200 compounds, 50% hits;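 active means reconfirmed compounds whose average cytotoxicity reaches 50% or more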
Of the large screens only hits and unclear results are named; the others gave an inactive call (follow-up assays come after a bar, where shown).

O=C(CSc1ccc2nnc(-c3ccc(F)cc3)n2n1)N1CCCc2ccccc21	none
Cc1nnc(SCc2ccc(F)cc2)s1	none
Cc1csc(NC(=O)c2cccc(Cn3nc(C)c(Br)c3C)c2)n1	none | PPC1 cytotox inactive
COc1cccc(C(=O)Nc2ccc(-c3nnc(-c4ccco4)o3)cc2)c1	none
Cc1ccc(-c2nc3cc(N)ccc3o2)cc1	TRAIL sens C8 70, FLuc inhib CS 89, PPC-1+TRAIL kill 63 | PPC1 cytotox 61
COc1cc(Br)c(S(=O)(=O)Nc2c(C)n(C)n(-c3ccccc3)c2=O)cc1OC	none | PPC1 cytotox inactive
O=C(CCN1C(=O)/C(=C\c2cccs2)SC1=S)NC1=NCCS1	none
Cc1ccc2c(Cl)c(C(=O)Nc3cc(C)on3)sc2c1	none
COc1ccc(N(CC(=O)NC2CCCCC2)C(=O)CNC(=O)c2cccs2)cc1	none (no result: FLuc stim CS, FLuc inhib CS, PPC-1+TRAIL kill)
O=[n+]1cc(-c2ccc(Cl)cc2)n([O-])c2c1CCCCC2	none
Cc1cccc(/N=C/c2c(O)cc(C)oc2=O)n1	none
CC1CC(=O)Nc2ccccc2N1C(=O)Nc1ccc(F)cc1 (centres undefined)	none (no result: FLuc stim CS, FLuc inhib CS) | PPC1 cytotox inactive
CCOC(=O)C1C(=O)NCC2CCCC21 (centres undefined)	none | PPC1 cytotox inactive
Cc1ccc2oc(-c3cccc(N)c3)nc2c1	TRAIL sens C8 63, FLuc inhib CS 88, PPC-1+TRAIL kill 55 | PPC1 cytotox 56
COc1cccc(CNc2cccc3cccnc23)c1O	none | PPC1 cytotox inactive
CCOC(=O)c1nn(-c2ccc3c(c2)CCN3C(C)=O)cc1O	TRAIL sens C8 62, FLuc inhib CS 61 | PPC1 cytotox inactive
Cc1ccc2nc(-c3ccc(N)cc3)sc2c1	TRAIL sens C8 83, PPC-1+TRAIL kill 81 (no result: FLuc stim CS, FLuc inhib CS) | PPC1 cytotox 82
Cc1cc(C(=O)Cn2nnc3ccccc3c2=O)c(C)n1-c1ccccc1F	TRAIL sens C8 81, FLuc inhib CS 85, PPC-1+TRAIL kill 69 | PPC1 cytotox 70
O=C(N/N=C/c1ccncc1)/C(=C/c1ccccc1)NC(=O)c1ccccc1	none
N#Cc1cc2c(nc1SCc1nc3ccccc3[nH]1)CCC2	FLuc inhib CS 78.0 (no result: TRAIL sens C8) | PPC1 cytotox inactive
C[C@@H](CO)NC(=O)c1ccc2c3n(nc2c1)-c1ccccc1CO3	TRAIL sens C8 91, PPC-1+TRAIL kill 89 (no result: FLuc stim CS, FLuc inhib CS) | PPC1 cytotox 91
COC(=O)C1CC(O)CN1C(=O)NC1CCCCC1 (centres undefined)	none (no result: TRAIL sens C8)
CC(C)NC(=O)c1nc2c(nnn2Cc2cccc(Cl)c2)c(=O)[nH]1	none (no result: FLuc stim CS, FLuc inhib CS, PPC-1+TRAIL kill)
CC(=O)Nc1ccc(C2C(=O)c3ccccc3C2=O)cc1	TRAIL sens C8 62, PPC-1+TRAIL kill 53 (no result: FLuc stim CS, FLuc inhib CS) | PPC1 cytotox 54
CCOc1ccc(NC(=O)c2ccc(NC(=O)c3ccc(NC(N)=O)cc3)cc2)cc1	none (no result: FLuc stim CS, FLuc inhib CS, PPC-1+TRAIL kill)
O=C1C(Cl)=C(NCCN2CCOCC2)C(=O)c2ccccc21	none (no result: FLuc stim CS, FLuc inhib CS, PPC-1+TRAIL kill)
N#Cc1ccc(C(=O)Nc2nc3ccccc3[nH]2)cc1	none (no result: FLuc stim CS, FLuc inhib CS, PPC-1+TRAIL kill)
Cc1cc(C(=O)COC(=O)c2cc(O)c3ccccc3c2O)c(C)n1CC1CCCO1 (centres undefined)	none
CCOc1cccc2sc(Cl)nc12	none | PPC1 cytotox inactive
COc1cccc(C(=O)Cn2c(=N)n(C)c3ccccc32)c1	TRAIL sens C8 59.1, PPC-1+TRAIL kill 54.4 | PPC1 cytotox inactive
CC(=O)Nc1ccc(NC(=O)CSc2ccc(-c3ccc4c(c3)OCO4)nn2)cc1	none
Cc1ccc(Nc2nc(CSc3nnnn3-c3ccccc3)cs2)cc1	none
CCOc1cc(C(=O)OCC(=O)c2c[nH]c3ccccc23)ccc1OCC(=O)N1CCOCC1	none | PPC1 cytotox inactive
COc1ccccc1N=Nc1nc(-c2ccccc2)c(-c2ccccc2)[nH]1	none
COc1ccc(OCC(=O)N/N=C/c2ccncc2)cc1	none
COc1ccc2nc(SCC(C)=O)c(C#N)cc2c1	none | PPC1 cytotox inactive
O=C(CCCCn1c(=O)c2ccccc2n(Cc2ccc(F)cc2)c1=O)NCc1ccco1	none | PPC1 cytotox inactive
Nc1ccc(-c2nc3cc(N)ccc3s2)cc1	TRAIL sens C8 60, FLuc inhib CS 89 | PPC1 cytotox 54
CNS(=O)(=O)c1cccc(C(=O)OCC(=O)Nc2ccc(-c3nc4ccc(C)cc4s3)cc2)c1	TRAIL sens C8 75.4 | PPC1 cytotox inactive
O=C(c1ccc2c3c(cccc13)CC2)C1CCCN(Cc2ccncc2)C1 (centres undefined)	none
Cc1nnc(NC(=O)c2sc3ccccc3c2Cl)s1	TRAIL sens C8 87, FLuc inhib CS 97, PPC-1+TRAIL kill 81 | PPC1 cytotox 81
